Screens: PubChem BioAssay, Broad Institute
IDH1 R132H inh – inhibitors of human IDH1 R132H; O75874; IDH1 R132H reductase, diaphorase/resazurin fluorescence, 60 min; inhibition, % at 10 µM; actives 0.18% (n = 70,000); AID 624101; in the data active means inhibition above about 34%; inconclusive means no clear call, values can overlap the other calls; inactive means below about 11%;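 further: 0% = DMSO and 100% = no enzyme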
Target sequence (O75874 whole entry R132H): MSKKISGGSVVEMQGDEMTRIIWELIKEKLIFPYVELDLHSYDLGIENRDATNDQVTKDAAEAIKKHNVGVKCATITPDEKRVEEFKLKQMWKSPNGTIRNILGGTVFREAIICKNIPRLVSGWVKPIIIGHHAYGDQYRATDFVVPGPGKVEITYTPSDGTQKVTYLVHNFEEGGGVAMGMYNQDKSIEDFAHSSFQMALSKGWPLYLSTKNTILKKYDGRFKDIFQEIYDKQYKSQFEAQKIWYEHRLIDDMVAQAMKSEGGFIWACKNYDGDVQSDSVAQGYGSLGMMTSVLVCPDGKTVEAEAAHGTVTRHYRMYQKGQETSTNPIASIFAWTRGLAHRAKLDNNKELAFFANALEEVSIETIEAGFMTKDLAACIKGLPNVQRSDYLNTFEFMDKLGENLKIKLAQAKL
T cruzi growth-1 – inhibitors of T. cruzi proliferation. T. cruzi beta-gal in NIH3T3, GalScreen luminescence, 90 h. inhibition, % at 8.34 µM. actives 5.9% (n = 77,000). AID 624255;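 active means mean inhibition above about 93%, with at least 55% of replicates each passing it, limit read from the data, passing the limit was not always enough; inconclusive means only one of those two conditions holds; inactive means neither condition holds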
KDM4C inh – blocks human GASC-1 (KDM4C) demethylase activity; GST-KDM4C 2-372, H3K9me3 peptide, LANCE TR-FRET; actives 0.15% (n = 96,000); inhibition, % at 12.5 µM; Q9H3R0; AID 720574;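 active means mean replicate inhibition above about 25%, with at least 55% of replicates also reaching it, limit read from the data, passing the limit was not always enough; inconclusive means only one of those two conditions met; inactive means neither condition met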
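Material: GST-tagged GASC-1 (JMJD2C) catalytic fragment, aa 2-372. Input: enzyme final amount 10 nM. Medium: HEPES buffer, pH 7.5, plus ascorbate. Reagent: H3K9me3 peptide substrate, Fe(II), 2-oxoglutarate. Doses: single dose. Times: reaction 30 min RT, detection step 1 h RT. Measured by: LANCE TR-FRET. Evaluation: Fall in 671/618 emission ratio as inhibition.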
Pf Dd2 growth – inhibitors of Plasmodium falciparum Dd2 growth; activity change, % at 10 µM; AID 1159554; P. falciparum Dd2 growth, SYBR Green, 72 h; hits give low values; actives 2.3% (n = 94,000); in the data active means activity change below about -80%; inconclusive means no clear call, values can overlap the other calls
T cruzi growth-2 – Trypanosoma cruzi proliferation inhibition; shares compounds with T cruzi growth-1; T. cruzi beta-gal in NIH3T3, GalScreen luminescence, 90 h; inhibition, % at 8.35 µM; actives 72% (n = 5,600);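 active means mean replicate inhibition above about 95% and at least 55% of replicates individually reaching it, limit read from the data; inconclusive means only one of the two criteria is met; inactive means neither criterion is met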
T cruzi growth-3 – inhibitors of T. cruzi proliferation; shares compounds with T cruzi growth-1; T. cruzi beta-gal in NIH3T3, GalScreen luminescence, 90 h; inhibition, % at 2.09 µM; actives 21% (n = 5,600);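 active means mean inhibition above about 95%, with at least 55% of replicates also reaching it, limit read from the data; inconclusive means meets just one of the two conditions; inactive means meets neither condition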;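 further: plate controls were neutral control median for no effect and positive control median for full effect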
NIH3T3 tox – kills mouse NIH/3T3 fibroblasts. actives 14% (n = 5,600). AID 651742. cytotoxicity (signal decrease), % at 8.35 µM. shares compounds with T cruzi growth-1. NIH/3T3 viability, CellTiter-Glo ATP luminescence, 90 h;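 active means mean signal decrease across replicates above about 35% based on untreated-well scatter, with enough replicates individually passing, limit read from the data; inconclusive means no rule stated though some were filed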;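 further: 0% = median of neutral control wells and 100% = median of positive control wells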
NIH3T3 tox 2 – cytotoxicity in mouse NIH/3T3 fibroblasts; shares compounds with T cruzi growth-1; NIH/3T3 viability, CellTiter-Glo ATP luminescence, 90 h; inhibition, % at 24.9 µM; actives 56% (n = 5,600);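 active means mean loss of cell viability signal at or above a set limit, and enough replicates individually reaching it; inconclusive means meets only the mean limit or only the replicate share; inactive means meets neither condition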;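 further: 0% = median of neutral control wells and 100% = median of positive control wells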
* hit, by the source's call. In the library only some 5.8% were active in any assay of this set; here they are far more common.

How did CCCN(C)C[C@H]1OCCCC[C@@H](C)Oc2ccc(NC(=O)Nc3ccc(F)cc3)cc2C(=O)N([C@H](C)CO)C[C@@H]1C do in these assays?
T cruzi growth-1: 100*; KDM4C inh: -1; Pf Dd2 growth: -66; T cruzi growth-2: 101*; T cruzi growth-3: 49; NIH3T3 tox: 1; NIH3T3 tox 2: -7

Results for C[C@@H]1CCCCO[C@H](CN(C)C(=O)C2CCCCC2)[C@H](C)CN([C@@H](C)CO)C(=O)c2cc(NS(=O)(=O)c3ccc(Cl)cc3)ccc2O1 ?
T cruzi growth-1: inconclusive; KDM4C inh: 0; Pf Dd2 growth: -41; T cruzi growth-2: inconclusive; T cruzi growth-3: 86; NIH3T3 tox: 17; NIH3T3 tox 2: 95*

How did C/C=C/c1ccc([C@H]2[C@@H](CNC(=O)C3CC3)N(C(=O)NCCC)[C@H]2CO)cc1 do in these assays?
T cruzi growth-1: 97*; KDM4C inh: -3; Pf Dd2 growth: -11; T cruzi growth-2: 69; T cruzi growth-3: 44; NIH3T3 tox: -21; NIH3T3 tox 2: -21

What do the screens show for `CC(C)CC#Cc1ccc2c(c1)O[C@@H](CN(C)C(=O)NC1CCCC1)[C@H](C)CN([C@H](C)CO)S2(=O)=O`?
IDH1 R132H inh: 0; T cruzi growth-1: 123*; KDM4C inh: 7; Pf Dd2 growth: -34; T cruzi growth-2: 109*; T cruzi growth-3: 73; NIH3T3 tox: 7; NIH3T3 tox 2: 94*

How did C[C@H](CO)N1C[C@H](C)[C@@H](CN(C)C)OCc2ccccc2-c2c(n(C)c3ccccc23)C1=O do in these assays?
IDH1 R132H inh: 0; T cruzi growth-1: inconclusive; KDM4C inh: 2; Pf Dd2 growth: -23; T cruzi growth-2: 12; T cruzi growth-3: 25; NIH3T3 tox: -4; NIH3T3 tox 2: 13

What do the screens show for `C[C@H](CO)N1C[C@H](C)[C@@H](CN(C)S(=O)(=O)c2ccc(Cl)cc2)OCCCC[C@H](C)Oc2ccc(NC(=O)c3ccccc3)cc2C1=O`?
T cruzi growth-1: 102; KDM4C inh: -1; Pf Dd2 growth: -36

How did OC[C@@H]1[C@@H](c2ccc(-c3cccc(F)c3)cc2)[C@H]2CN(Cc3cncnc3)CCCCN12 do in these assays?
T cruzi growth-1: 60; KDM4C inh: 0; Pf Dd2 growth: -6

What do the screens show for `COc1ccc(C#Cc2ccc([C@H]3[C@@H](CO)N4CCCCN(Cc5ccccc5F)C[C@H]34)cc2)cc1`?
T cruzi growth-1: -9; KDM4C inh: -1; Pf Dd2 growth: -72

Results for COc1ccc(S(=O)(=O)N(C)C[C@H]2OCCCC[C@@H](C)Oc3ccc(NC(=O)Nc4ccccc4)cc3C(=O)N([C@@H](C)CO)C[C@@H]2C)cc1 ?
T cruzi growth-1: 100*; KDM4C inh: -2; Pf Dd2 growth: -64; T cruzi growth-2: 112*; T cruzi growth-3: 1; NIH3T3 tox: 8; NIH3T3 tox 2: inconclusive

Results for C[C@H](NC(=O)C[C@@H]1C=C[C@@H](NC(=O)Cc2ccccn2)[C@@H](CO)O1)c1ccccc1 ?
IDH1 R132H inh: 0; T cruzi growth-1: 41; KDM4C inh: 0; Pf Dd2 growth: 7

Results for COc1ccc(C#Cc2cccc(-c3nc(C(=O)NCCCN4CCOCC4)cc4c3[C@@H](CCO)N(S(=O)C(C)(C)C)C4)c2)cc1OC (some centres not stated) ?
T cruzi growth-1: 62; KDM4C inh: -2

How did O=C(C[C@@H]1CC[C@@H](NC(=O)Nc2ccccc2)[C@H](CO)O1)NCc1ccccn1 do in these assays?
IDH1 R132H inh: 0; T cruzi growth-1: 108*; KDM4C inh: 0; Pf Dd2 growth: 10; T cruzi growth-2: -12; T cruzi growth-3: -4; NIH3T3 tox: -9; NIH3T3 tox 2: 3

How did COCC(=O)Nc1ccc2c(c1)[C@H]1C[C@@H](CC(=O)NCc3ccc(-c4ccccc4)cc3)O[C@@H](CO)[C@H]1O2 do in these assays?
IDH1 R132H inh: 0; T cruzi growth-1: 36; KDM4C inh: -1; Pf Dd2 growth: -20

Results for C[C@H]1CN([C@@H](C)CO)S(=O)(=O)c2ccc(C#CC(C)(C)O)cc2O[C@H]1CN(C)Cc1ccc(-c2ccccc2)cc1 ?
T cruzi growth-1: 124*; KDM4C inh: 0; Pf Dd2 growth: -65; T cruzi growth-2: 96*; T cruzi growth-3: 113*; NIH3T3 tox: 114*; NIH3T3 tox 2: 105*

How did C[C@@H]1CN([C@H](C)CO)C(=O)c2cc(C#CCN(C)C)cnc2O[C@H]1CN(C)Cc1ccccc1 do in these assays?
IDH1 R132H inh: -1; T cruzi growth-1: -113; Pf Dd2 growth: -8

Results for O=C(CC(C(=O)O)N1CCCCC1)Nc1cccc2ccccc12 (configuration not stated) ?
IDH1 R132H inh: 0

What do the screens show for `C[C@@H]1CN([C@@H](C)CO)S(=O)(=O)c2ccc(C#CC3CC3)cc2O[C@@H]1CN(C)Cc1ccccc1`?
IDH1 R132H inh: -1; T cruzi growth-1: 37; KDM4C inh: -2; Pf Dd2 growth: -40

Results for CCc1cc(Br)cc(C)c1NC(=O)CSc1nnc(-c2ccncc2)n1-c1ccccc1 ?
IDH1 R132H inh: 0

Results for CCCNC(=O)C[C@@H]1C[C@H]2c3cc(NC(=O)C4CCOCC4)ccc3O[C@H]2[C@H](CO)O1 ?
IDH1 R132H inh: 0; KDM4C inh: 1; Pf Dd2 growth: 22

Results for C[C@@H]1CCCCO[C@@H](CN(C)C(=O)Nc2cccc3ccccc23)[C@H](C)CN([C@H](C)CO)C(=O)c2cc(N(C)C)ccc2O1 ?
IDH1 R132H inh: 0; T cruzi growth-1: 102*; KDM4C inh: 2; Pf Dd2 growth: -36; T cruzi growth-2: 97*; T cruzi growth-3: 73; NIH3T3 tox: -35; NIH3T3 tox 2: 0

Results for C[C@@H]1CN([C@@H](C)CO)S(=O)(=O)c2ccc(C#CC3CCCCC3)cc2O[C@H]1CN(C)C ?
IDH1 R132H inh: 0; T cruzi growth-1: 118*; KDM4C inh: -1; Pf Dd2 growth: -60; T cruzi growth-2: 104*; T cruzi growth-3: 101*; NIH3T3 tox: 38*; NIH3T3 tox 2: 104*
